Test results taken from ChEMBL document CHEMBL1811799, “Jatrophane diterpenes from Euphorbia esula as antiproliferative agents and potent chemosensitizers to overcome multidrug resistance” (J Nat Prod, 2011).

Assays:
[1] = test system: HeLa; test: Antiproliferative activity against human HeLa cells assessed as growth inhibition at 10 ug/mL after 72 hrs by MTT assay; type: functional; settings: read-out: GI
Procedure, shortened: (§1)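 MTT assay on human HeLa, Ishikawa and MCF7 cells seeded at 5000/well and left to attach overnight. Medium was then replaced with medium containing test substances (DMSO stocks, final DMSO up to 0.3%). After 72 h, MTT was added for 4 h, formazan was dissolved in DMSO and absorbance read at 545 nm. Untreated cells served as negative control and cisplatin as positive control. Two plates were run, each with at least five parallel wells.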

[2] = test system: Ishikawa; test: Antiproliferative activity against human Ishikawa cells assessed as growth inhibition at 10 ug/mL after 72 hrs by MTT assay; type: functional; settings: read-out: GI; procedure, shortened: as §1
[3] = test system: MCF7; test: Antiproliferative activity against human MCF7 cells assessed as growth inhibition at 10 ug/mL after 72 hrs by MTT assay; type: functional; settings: MCF7, 72 h, read-out: GI; procedure, shortened: as §1
[4] = test system: HeLa; test: Antiproliferative activity against human HeLa cells assessed as growth inhibition at 30 ug/mL after 72 hrs by MTT assay; type: functional; settings: read-out: GI; procedure, shortened: as §1
[5] = test system: Ishikawa; test: Antiproliferative activity against human Ishikawa cells assessed as growth inhibition at 30 ug/mL after 72 hrs by MTT assay; type: functional; settings: read-out: GI; procedure, shortened: as §1
[6] = test system: MCF7; test: Antiproliferative activity against human MCF7 cells assessed as growth inhibition at 30 ug/mL after 72 hrs by MTT assay; type: functional; settings: MCF7, 72 h, read-out: GI; procedure, shortened: as §1
[7] = target: T1, ATP-dependent translocase ABCB1 (Homo sapiens, UniProt P08183); test: Inhibition of MDR1-mediated rhodamine 123 uptake expressed in mouse L5178Y cells transfected with pHa MDR1/A assessed as fluorescence activity ratio at 4 ug/mL by flow cytometry relative to untreated control; type: cell-based
T1 sequence (P08183 whole entry): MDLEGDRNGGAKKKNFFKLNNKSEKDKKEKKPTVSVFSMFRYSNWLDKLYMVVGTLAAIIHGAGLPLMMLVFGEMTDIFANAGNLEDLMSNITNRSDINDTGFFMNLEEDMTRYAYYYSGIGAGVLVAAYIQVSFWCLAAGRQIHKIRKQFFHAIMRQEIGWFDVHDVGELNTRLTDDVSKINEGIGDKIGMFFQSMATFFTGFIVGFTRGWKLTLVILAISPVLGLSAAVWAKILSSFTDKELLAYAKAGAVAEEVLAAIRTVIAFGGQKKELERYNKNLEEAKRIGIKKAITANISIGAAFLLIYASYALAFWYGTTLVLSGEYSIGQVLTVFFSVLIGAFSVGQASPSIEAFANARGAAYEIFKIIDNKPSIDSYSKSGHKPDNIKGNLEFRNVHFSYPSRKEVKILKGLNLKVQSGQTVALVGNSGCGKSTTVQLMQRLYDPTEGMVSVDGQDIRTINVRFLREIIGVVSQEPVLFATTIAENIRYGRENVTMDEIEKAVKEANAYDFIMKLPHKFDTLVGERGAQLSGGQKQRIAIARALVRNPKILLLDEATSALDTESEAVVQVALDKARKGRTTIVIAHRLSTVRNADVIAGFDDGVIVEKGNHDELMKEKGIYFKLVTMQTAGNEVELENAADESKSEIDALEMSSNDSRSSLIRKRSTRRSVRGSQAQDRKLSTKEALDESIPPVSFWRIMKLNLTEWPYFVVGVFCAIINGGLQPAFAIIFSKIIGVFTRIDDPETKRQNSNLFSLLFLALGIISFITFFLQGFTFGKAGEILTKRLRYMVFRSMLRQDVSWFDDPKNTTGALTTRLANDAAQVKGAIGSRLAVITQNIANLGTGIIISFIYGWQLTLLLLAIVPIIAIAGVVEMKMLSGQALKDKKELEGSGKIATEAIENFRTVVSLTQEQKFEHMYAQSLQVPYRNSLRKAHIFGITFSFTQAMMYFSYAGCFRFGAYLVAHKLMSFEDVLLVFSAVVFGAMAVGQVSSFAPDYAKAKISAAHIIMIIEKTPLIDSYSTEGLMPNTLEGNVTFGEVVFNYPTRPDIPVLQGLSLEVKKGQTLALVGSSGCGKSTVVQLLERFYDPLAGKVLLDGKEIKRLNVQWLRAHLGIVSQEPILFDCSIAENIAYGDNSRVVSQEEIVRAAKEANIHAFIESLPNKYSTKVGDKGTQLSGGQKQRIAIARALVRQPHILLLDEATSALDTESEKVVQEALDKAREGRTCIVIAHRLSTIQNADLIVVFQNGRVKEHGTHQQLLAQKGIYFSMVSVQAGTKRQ
Procedure, shortened: (§2)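 Mouse L5178 lymphoma cells transfected with pHa MDR1/A retrovirus were kept under 60 ng/mL colchicine, alongside L5178Y parent cells, in McCoy's 5A medium with 10% horse serum. Cells at 2×10^6/mL in serum-free medium were preincubated with compound (4.0 or 40.0 μg/mL, in DMSO) for 10 min at room temperature. Rhodamine 123 was then added (5.2 μM final) for 20 min at 37 °C, and cells were washed and measured by flow cytometry. R compares treated versus untreated MDR cells relative to parental cells. Verapamil served as positive control.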

[8] = target: T1, ATP-dependent translocase ABCB1; test: Inhibition of MDR1-mediated rhodamine 123 uptake expressed in mouse L5178Y cells transfected with pHa MDR1/A assessed as fluorescence activity ratio at 40 ug/mL by flow cytometry relative to untreated control; type: cell-based; procedure, shortened: as §2

| Structure (SMILES) | inhibition of growth at 10 µg/mL [1] [%] | inhibition of growth at 10 µg/mL [2] [%] | inhibition of growth at 10 µg/mL [3] [%] | inhibition of growth at 30 µg/mL [4] [%] | inhibition of growth at 30 µg/mL [5] [%] | inhibition of growth at 30 µg/mL [6] [%] | Ratio [7] | Ratio [8] |
| --- | --- | --- | --- | --- | --- | --- | --- | --- |
| C=C1[C@H](OC(C)=O)CC(=O)C(C)(C)/C=C/[C@@H](C)C(=O)[C@@]2(OC(C)=O)C[C@@](C)(OC(=O)c3ccccc3)[C@H](OC(C)=O)[C@@H]2[C@H]1OC(C)=O [ESULATIN I] | 15.4 | 8 | 12.7 | 23.8 | 29.4 | 60.1 | 3.9 | 19.9 |
| C=C1[C@H](OC(C)=O)C[C@@H](OC(=O)c2cccnc2)C(C)(C)/C=C/[C@@H](C)C(=O)[C@@]2(OC(C)=O)C[C@@](C)(OC(C)=O)[C@H](OC(C)=O)[C@@H]2[C@H]1OC(C)=O | 13.9 | 8.1 | 20.3 | 17.9 | 13.9 | 36.3 | 1.7 | 2.3 |
| C=C1[C@H](OC(=O)C(C)C)C[C@@H](OC(=O)c2cccnc2)C(C)(C)/C=C/[C@@H](C)C(=O)[C@@]2(OC(C)=O)C[C@H](C)[C@H](OC(C)=O)[C@@H]2[C@H]1OC(C)=O | 18.3 | 5.9 | 18.5 | 4.5 | 16.4 | 14.4 | 16.6 | 119.9 |
| C=C1[C@H](OC(C)=O)C[C@@H](OC(=O)c2cccnc2)[C@](C)(OC(C)=O)C/C=C/[C@@H](C)C(=O)[C@@]2(OC(C)=O)C[C@@](C)(OC(=O)c3cccnc3)[C@H](OC(C)=O)[C@@H]2[C@H]1OC(C)=O [EUPHOSALICIN] | 14.5 | 0.9 | 6.3 | 18.1 | 7.6 | 20 | 1.9 | 12.3 |
| C=C1[C@H](OC(=O)C(C)C)[C@@H](OC(C)=O)[C@@H](OC(C)=O)C(C)(C)/C=C/[C@@H](C)C(=O)[C@@]2(OC(C)=O)C[C@@](C)(OC(C)=O)[C@H](OC(C)=O)[C@@H]2[C@H]1OC(C)=O | 2.9 | 21.4 | 8.7 | 10.9 | 17.1 | 23.3 | 5.5 | 14.8 |
| C=C1[C@H](OC(C)=O)CC(=O)C(C)(C)/C=C/[C@@H](C)C(=O)[C@@]2(OC(C)=O)C[C@@](C)(OC(C)=O)[C@H](OC(C)=O)[C@@H]2[C@H]1OC(C)=O [ESULATIN B] | 17.3 | 11.6 | 29.9 | 36.3 | 35 | 43.3 | 2.6 | 7.8 |
| C=C1[C@H](OC(=O)C(C)C)[C@@H](OC(C)=O)[C@@H](OC(C)=O)C(C)(C)[C@@H]2O[C@](O)([C@H](C)[C@@H]2OC(C)=O)[C@@]2(OC(C)=O)C[C@@](C)(OC(C)=O)[C@H](OC(C)=O)[C@@H]2[C@H]1OC(C)=O | 10.6 | 12 | 9.8 | 17.8 | 17.7 | 11.4 | 1.4 | 1 |
| C=C1[C@H](OC(=O)C(C)C)C[C@@H](OC(=O)c2cccnc2)C(C)(C)/C=C/[C@@H](C)C(=O)[C@@]2(OC(C)=O)C[C@@](C)(OC(C)=O)[C@H](OC(C)=O)[C@@H]2[C@H]1OC(C)=O | 6.4 | 17.5 | 3.6 | 1.1 | 26.6 | 16.7 | 23.8 | 36.4 |
| C=C1[C@H](OC(=O)C(C)C)CC(=O)C(C)(C)/C=C/[C@@H](C)C(=O)[C@@]2(OC(C)=O)C[C@H](C)[C@H](OC(C)=O)[C@@H]2[C@H]1OC(C)=O | 19.1 | 18.4 | 46.8 | 64.5 | 98.4 | 81.4 | 24.9 | 52.5 |
| C=C1/C=C\C(=O)C(C)(C)/C=C/[C@@H](C)C(=O)[C@@]2(OC(C)=O)C[C@@](C)(OC(C)=O)[C@H](OC(C)=O)[C@@H]2[C@H]1OC(C)=O [ESULATIN E] | 19.5 | 35.6 | 30.4 | 58.1 | 54.1 | 61.4 | – | – |
| CC(=O)O[C@H]1[C@H]2OC(=O)CC[C@](O)([C@@H]1OC(=O)C(C)C)[C@H](OC(C)=O)[C@H]1[C@@H](OC(C)=O)[C@](C)(OC(C)=O)C[C@]1(OC(C)=O)C(=O)[C@H](C)[C@H]1O[C@@H]1C2(C)C | 5.3 | 31.5 | 24.8 | 20.8 | 33 | 29.2 | 5.9 | 17.5 |
| C=C1[C@H](OC(C)=O)C[C@@H](OC(C)=O)C(C)(C)/C=C/[C@@H](C)C(=O)[C@@]2(OC(C)=O)C[C@@](C)(OC(C)=O)[C@H](OC(C)=O)[C@@H]2[C@H]1OC(C)=O [ESULATIN D] | 11.4 | 29.4 | 9.5 | 26.7 | 29.9 | 13.5 | 4.6 | 15.2 |
| C=C1[C@H](OC(C)=O)C[C@@H](OC(=O)c2cccnc2)C(C)(C)/C=C/[C@@H](C)C(=O)[C@@]2(OC(C)=O)C[C@@](C)(OC(=O)c3cccnc3)[C@H](OC(C)=O)[C@@H]2[C@H]1OC(C)=O [ESULATIN K] | 0.5 | 7.5 | 1.3 | 0.6 | 0.1 | 21.3 | 7.2 | 19.8 |
